Results from EPA's CvTdb concentration-time database.

Assays:
Mouse = test: concentration in plasma after dosing; details: dosed: 2,4-Dichlorophenoxyacetic acid, 1.0 mg/kg, iv, Male, B6C3F1
Rat [1] = test: concentration in plasma after dosing; details: dosed: 2-Hydroxy-4-methoxybenzophenone, 100 mg/kg, oral, Male, F344
Rat [2] = test: concentration in plasma after dosing; details: dosed: 2-Hydroxy-4-methoxybenzophenone, 250 mg/kg, oral, Male, F344
Rat [3] = test: concentration in plasma after dosing; details: dosed: 2-Hydroxy-4-methoxybenzophenone, 100 mg/kg, oral, Female, F344
Rat [4] = test: concentration in plasma after dosing; details: dosed: Methyleugenol, 37 mg/kg, iv, Male, F344
Rat [5] = test: concentration in plasma after dosing; details: dosed: Methyleugenol, 37 mg/kg, iv, Male, F344; remark: listed apart in the source
Rat [6] = test: concentration in brain after dosing; details: 12 h; dosed: Perfluorohexane-1-sulphonic acid – potassium salt; 16 mg/kg; oral; Female; F344
Rat [7] = test: concentration in kidney after dosing; details: 528 h; dosed: Perfluorohexane-1-sulphonic acid – potassium salt; 16 mg/kg; oral; Female; F344
Rat [8] = test: concentration in kidney after dosing; details: 48 h; dosed: Perfluorohexane-1-sulphonic acid – potassium salt; 16 mg/kg; oral; Female; Harlan Sprague Dawley
Rat [9] = test: concentration in plasma after dosing; details: dosed: Perfluorohexane-1-sulphonic acid – potassium salt, 4 mg/kg, oral, Male, F344
Rat [10] = test: concentration in kidney after dosing; details: 3 h; dosed: Perfluorohexane-1-sulphonic acid – potassium salt; 16 mg/kg; oral; Female; F344
Rat [11] = test: concentration in plasma after dosing; details: dosed: Perfluorohexane-1-sulphonic acid – potassium salt, 4 mg/kg, oral, Male, F344; remark: listed apart in the source
Rat [12] = test: concentration in plasma after dosing; details: 12 h; dosed: Primidone; 80 mg/kg; oral; Female; Harlan Sprague-Dawley
Rat [13] = test: concentration in plasma after dosing; details: 0.5 h; dosed: Primidone; 130 mg/kg; oral; Female; F344
Rat [14] = test: concentration in plasma after dosing; details: dosed: Pyridine, 5 mg/kg, oral, Male, F344
Rat [15] = test: concentration in brain after dosing; details: 5 min; dosed: alpha-Thujone; 25 mg/kg; oral; Male; Harlan Sprague Dawley
Rat [16] = test: concentration in brain after dosing; details: 6 h; dosed: alpha-Thujone; 25 mg/kg; oral; Male; Harlan Sprague Dawley
Rat [17] = test: concentration in plasma after dosing; details: 5 min; dosed: alpha-Thujone; 50 mg/kg; oral; Female; Harlan Sprague Dawley
Rat [18] = test: concentration in plasma after dosing; details: 2 min; dosed: alpha-Thujone; 50 mg/kg; oral; Female; Harlan Sprague Dawley
Rat [19] = test: concentration in plasma after dosing; details: 3 h; dosed: alpha-Thujone; 25 mg/kg; oral; Female; Harlan Sprague Dawley
Rat [20] = test: concentration in plasma after dosing; details: 0.5 h; dosed: alpha-Thujone; 25 mg/kg; oral; Female; Harlan Sprague Dawley
Rat [21] = test: concentration in plasma after dosing; details: 12 h; dosed: alpha-Thujone; 25 mg/kg; oral; Male; Harlan Sprague Dawley
Rat [22] = test: concentration in plasma after dosing; details: 1.5 h; dosed: alpha-Thujone; 50 mg/kg; oral; Male; Harlan Sprague Dawley
Rat [23] = test: concentration in plasma after dosing; details: 3 h; dosed: alpha-Thujone; 50 mg/kg; oral; Female; Harlan Sprague Dawley
rat [24] = test: concentration in blood after dosing; negative times count back from the end of exposure; details: dosed: trichloroethylene, 50 ppm, inhalation, duration: 4 hr, male, Sprague Dawley
dog = test: concentration in urine after dosing; details: dosed: trichloroethylene, 100 ppm, inhalation, duration: 6 hr, male, beagle
Summary of the method: (§1)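 Sampling and analytical methods are those of each source and frequently went unreported. The concentration-versus-time and amount-versus-time points were compiled from published in vivo toxicokinetic studies and two structured collections. Most were digitised from plot screenshots with WebPlotDigitizer, with others copied from tables, in the reported units.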

human = test: concentration in urine after dosing; details: dosed: trichloroethylene, inhalation, duration: 2 hr - 20 min
Summary of the method: as §1

Question: `O=C(O)COc1ccc(Cl)cc1Cl` [2,4-Dichlorophenoxyacetic acid] was tested. Which concentration in plasma (Mouse; 5 min) did it give?
Answer: 6550 ng/mL

Question: What about the concentration in plasma (Mouse; 0.25 h) of the same molecule?
Answer: 8220 ng/mL

Question: What about the concentration in plasma (Mouse; 0.5 h) of the same molecule?
Answer: 6040 ng/mL

Question: What about the concentration in plasma (Mouse; 1 h) of the same molecule?
Answer: 3120 ng/mL

Question: And the concentration in plasma (Mouse; 2.5 h)?
Answer: 266 ng/mL

Question: And the concentration in plasma (Mouse; 3 h)?
Answer: 1250 ng/mL

Question: Which concentration in plasma (Rat [1]; 0.25 h) does the source give for `O=C(c1ccccc1)c1ccc(O)cc1O` [2,4-Dihydroxybenzophenone] here?
Answer: 61.2 ng/mL

Question: What about the concentration in plasma (Rat [1]; 4 h) of the same molecule?
Answer: 48.4 ng/mL

Question: And the concentration in plasma (Rat [2]; 0.5 h)?
Answer: 888 ng/mL

Question: What about the concentration in plasma (Rat [2]; 10 h) of the same molecule?
Answer: 75.5 ng/mL

Question: What about the concentration in plasma (Rat [3]; 0.5 h) of the same molecule?
Answer: 195 ng/mL

Question: What about the concentration in plasma (Rat [3]; 5 h) of the same molecule?
Answer: 85.4 ng/mL

Question: How did the concentration in plasma (Rat [4]; 5 min) turn out when `C=CCc1ccc(OC)c(OC)c1` [Methyleugenol] was run?
Answer: 29200 ng/mL

Question: And the concentration in plasma (Rat [4]; 3 h)?
Answer: 263 ng/mL

Question: What about the concentration in plasma (Rat [5]; 0.5 h) of the same molecule?
Answer: 4010 ng/mL

Question: What about the concentration in plasma (Rat [5]; 0.75 h) of the same molecule?
Answer: 2000 ng/mL

Question: What does the source list for `O=S(=O)([O-])C(F)(F)C(F)(F)C(F)(F)C(F)(F)C(F)(F)C(F)(F)F.[K+]` [Perfluorohexane-1-sulphonic acid – potassium salt]?
Answer: concentration in brain (Rat [6]): 1770 ng/g; concentration in kidney (Rat [7]): 8530 ng/g; concentration in kidney (Rat [8]): 12000 ng/g; concentration in plasma (Rat [9]; 1 h): 18800 ng/mL; concentration in plasma (Rat [9]; 12 h): 32300 ng/mL; concentration in plasma (Rat [9]; 864 h): 6150 ng/mL; concentration in kidney (Rat [10]): 29100 ng/g; concentration in plasma (Rat [11]; 3 h): 28000 ng/mL; concentration in plasma (Rat [11]; 24 h): 31600 ng/mL; concentration in plasma (Rat [11]; 1200 h): 3240 ng/mL

Question: Which concentration in plasma (Rat [12]) does the source give for `CCC1(c2ccccc2)C(=O)NCNC1=O` [Primidone] here?
Answer: 1400 ng/mL

Question: What about the concentration in plasma (Rat [13]) of the same molecule?
Answer: 18800 ng/mL

Question: `c1ccncc1` [Pyridine] was tested. Which concentration in plasma (Rat [14]; 5 min) did it give?
Answer: 2490 ng/mL

Question: What about the concentration in plasma (Rat [14]; 4 h) of the same molecule?
Answer: 2550 ng/mL

Question: Which concentration in brain (Rat [15]) does the source give for `CC(C)[C@]12CC(=O)[C@H](C)[C@H]1C2` [alpha-Thujone] here?
Answer: 589 ng/g

Question: What about the concentration in brain (Rat [16]) of the same molecule?
Answer: 84.6 ng/g

Question: What about the concentration in plasma (Rat [17]) of the same molecule?
Answer: 2120 ng/mL

Question: What about the concentration in plasma (Rat [18]) of the same molecule?
Answer: 146 ng/mL

Question: What about the concentration in plasma (Rat [19]) of the same molecule?
Answer: 180 ng/mL

Question: And the concentration in plasma (Rat [20])?
Answer: 305 ng/mL

Question: What about the concentration in plasma (Rat [21]) of the same molecule?
Answer: 11.3 ng/mL

Question: And the concentration in plasma (Rat [22])?
Answer: 360 ng/mL

Question: And the concentration in plasma (Rat [23])?
Answer: 303 ng/mL

Question: What does the source list for `OCC(Cl)(Cl)Cl` [trichloroethanol (free)]?
Answer: concentration in blood (rat [24]; 0.1894 h): 1660 ng/mL; concentration in blood (rat [24]; 0.429 h): 1600 ng/mL; concentration in blood (rat [24]; 0.9471 h): 1580 ng/mL; concentration in blood (rat [24]; 1.964 h): 1500 ng/mL; concentration in blood (rat [24]; 3.996 h): 1440 ng/mL; concentration in blood (rat [24]; 5.928 h): 1510 ng/mL; concentration in blood (rat [24]; 7.943 h): 1140 ng/mL; concentration in blood (rat [24]; 9.955 h): 1050 ng/mL; concentration in blood (rat [24]; 11.95 h): 1030 ng/mL; concentration in blood (rat [24]; 13.94 h): 1040 ng/mL; concentration in blood (rat [24]; 15.88 h): 449 ng/mL; concentration in blood (rat [24]; 17.91 h): 747 ng/mL; concentration in blood (rat [24]; -180 s, during exposure): 1690 ng/mL; concentration in blood (rat [24]; -1.022 h, during exposure): 1260 ng/mL; concentration in blood (rat [24]; -1.958 h, during exposure): 1200 ng/mL; concentration in blood (rat [24]; -2.968 h, during exposure): 427 ng/mL

Question: Which results are given for `OCC(Cl)(Cl)Cl` [trichloroethanol]?
Answer: concentration in urine (dog; 24 h): 129000 ng/mL; concentration in urine (dog; 48 h): 115000 ng/mL; concentration in urine (dog; 72 h): 155000 ng/mL; concentration in urine (dog; 96 h): 205000 ng/mL; concentration in urine (dog; 120 h): 154000 ng/mL; concentration in urine (human; 2.667 h, 1348 mg): 158 mg/kg; concentration in urine (human; 2.667 h, 1681 mg): 125 mg/kg; concentration in urine (human; 2.667 h, 3907 mg): 186 mg/kg; concentration in urine (human; 6.667 h, 1348 mg): 161 mg/kg; concentration in urine (human; 6.667 h, 1681 mg): 236 mg/kg; concentration in urine (human; 6.667 h, 3907 mg): 258 mg/kg; concentration in urine (human; 10.67 h, 1348 mg): 79.7 mg/kg; concentration in urine (human; 10.67 h, 1681 mg): 136 mg/kg; concentration in urine (human; 10.67 h, 3907 mg): 154 mg/kg; concentration in urine (human; 19.67 h, 1348 mg): 65.3 mg/kg; concentration in urine (human; 19.67 h, 1681 mg): 131 mg/kg; concentration in urine (human; 19.67 h, 3907 mg): 168 mg/kg
